From ChEMBL document CHEMBL4270526, “A novel NAE/UAE dual inhibitor LP0040 blocks neddylation and ubiquitination leading to growth inhibition and apoptosis of cancer cells” (Eur J Med Chem, 2018)
Calls of active or inactive are those of the source. The calls are words filed in the database; no cut-off is given here.

Assays:
[1] = Antiproliferative activity against human LO2 cells after 48 hrs by CCK8 assay; type: cell-based, L02; details: read-out: LC50
[2] = Antiproliferative activity against HEK293T cells after 48 hrs by CCK8 assay; type: cell-based, HEK-293T; details: human, read-out: LC50
[3] = Antiproliferative activity against HUVEC after 48 hrs by CCK8 assay; type: cell-based; details: human, read-out: LC50
SK-OV-3 = assay: Antiproliferative activity against human SKOV3 cells after 48 hrs by CCK8 assay; type: functional, cell-based; details: SK-OV-3, 48 h
Summary of the method: (§1)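 Cells seeded at 6 × 10^3 cells/well and left 12 h at 37 °C, 5% CO2. Medium then replaced with serial compound dilutions, bortezomib as positive control. After 48 h, CCK-8 added for 4 h and absorbance read at 450 nm. Three repeats; IC50 from normalized nonlinear regression of inhibition curves.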

BXPC-3 = assay: Antiproliferative activity against human BxPC3 cells after 48 hrs by CCK8 assay; type: functional, cell-based; details: BXPC-3, 48 h; summary of the method: as §1
HCT-116 = assay: Antiproliferative activity against human HCT116 cells after 48 hrs by CCK8 assay; type: functional, cell-based; details: HCT-116, 48 h; summary of the method: as §1
A549 = assay: Antiproliferative activity against human A549 cells after 48 hrs by CCK8 assay; type: functional, cell-based; details: A549, 48 h; summary of the method: as §1
K562 = assay: Antiproliferative activity against human K562 cells after 48 hrs by CCK8 assay; type: functional, cell-based; details: K562, 48 h; summary of the method: as §1
AGS = assay: Antiproliferative activity against human AGS cells after 48 hrs by CCK8 assay; type: functional, cell-based; summary of the method: as §1
[4] = molecular target: T1, NEDD8 activating enzyme (Homo sapiens) (UniProt Q8TBC4+Q13564); assay: Inhibition of NAE in human AGS cells assessed as reduction in Ubc12-NEDD8 conjugation level at 10 to 90 uM after 24 hrs by Western blot analysis; type: cell-based
[5] = molecular target: T1, NEDD8 activating enzyme (Homo sapiens); assay: Inhibition of NAE in human AGS cells assessed as reduction in Uba3-NEDD8 conjugation level at 10 to 90 uM after 24 hrs by Western blot analysis; type: cell-based
[6] = molecular target: T1, NEDD8 activating enzyme (Homo sapiens); assay: Inhibition of NAE-mediated CRL neddylation in human AGS cells assessed as increase in CDT1 level after 24 hrs by Western blot analysis; type: cell-based
Summary of the method: (§2)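 AGS cells given 2, 4, 6, 8 or 10 μM compound or 0.1% DMSO for 24 h, washed in ice-cold PBS and lysed in RIPA on ice. Equal protein loads run by SDS-PAGE: non-reducing for NEDD8/SUMO/Ub conjugates, reducing for p27, NRF2, CDT1 and cleaved caspase-3. Blotted to PVDF with primary antibody overnight at 4 °C and HRP secondary, ECL detection, densitometry. Three repeats.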

[7] = molecular target: T1, NEDD8 activating enzyme (Homo sapiens); assay: Inhibition of NAE-mediated CRL neddylation in human AGS cells assessed as increase in NRF2 level after 24 hrs by Western blot analysis; type: cell-based; summary of the method: as §2
[8] = molecular target: T1, NEDD8 activating enzyme (Homo sapiens); assay: Inhibition of NAE in human AGS cells assessed as reduction in Cullins-NEDD8 conjugation level at 10 to 90 uM after 24 hrs by Western blot analysis; type: cell-based
[9] = molecular target: T1, NEDD8 activating enzyme (Homo sapiens); assay: Inhibition of NAE-mediated CRL neddylation in human AGS cells assessed as increase in p27 level after 24 hrs by Western blot analysis; type: cell-based; summary of the method: as §2
[10] = Hemolytic activity against rabbit erythrocytes assessed as hemolysis at 100 uM measured after 1 hr; type: ADME, cell-based, Oryctolagus cuniculus, Erythrocyte; details: read-out: Activity
Summary of the method: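 Rabbit erythrocytes pelleted at 3000 rpm for 10 min, washed twice and resuspended in PBS. Mixed 1:1 with 200 μM compound solution in PBS, 1 h at 37 °C. PBS served as 0% and 1% Triton X-100 as 100% hemolysis. After centrifugation, supernatant hemoglobin read at 540 nm; % hemolysis calculated relative to the Triton and PBS controls.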

SMILES | IC50 (SK-OV-3) [µM] | IC50 (BXPC-3) [µM] | IC50 (HCT-116) [µM] | IC50 (A549) [µM] | IC50 (K562) [µM] | IC50 (AGS) [µM] | inhibition [4] | inhibition [5] | inhibition [6] | inhibition [7] | inhibition [8] | inhibition [9] | CC50 at 48 h [1] [µM] | CC50 at 48 h [2] [µM] | CC50 at 48 h [3] [µM] | hemolysis at 1 h, 100 µM [10] [%]
CC(C)C[C@H](NC(=O)[C@H](Cc1ccccc1)NC(=O)c1cnccn1)B(O)O [BORTEZOMIB] |  |  |  |  |  |  |  |  |  |  |  |  | 0.398 | 0.016 | 0.018 | 
O=c1cc(-c2c[nH]nn2)c2ccc(N3CCC(NCCc4ccccc4)CC3)cc2o1 | > 30 | > 30 | > 30 | > 30 | > 30 | > 30 |  |  |  |  |  |  |  |  |  | 
O=c1cc(-c2cnc(O)nc2O)c2ccc(N3CCC(NCCc4ccccc4)CC3)cc2o1 | > 30 | > 30 | > 30 | > 30 | > 30 | > 30 | inactive | inactive | inactive | inactive | inactive | inactive |  |  |  | 
Clc1ccc(CCNC2CCN(Cc3ccccc3)CC2)c(Cl)c1 | 9.26 | 12.4 | 10.6 | 5.55 | 5.51 | 9.92 |  |  |  |  |  |  |  |  |  | 
NS(=O)(=O)OC[C@@H]1C[C@@H](n2ccc3c(N[C@@H]4CCc5ccccc54)ncnc32)C[C@@H]1O |  |  |  |  |  |  |  |  |  |  |  |  | 9.01 | 6.17 | 4.79 | 5.8
O=c1cc(C#Cc2cccnc2)c2ccc(N3CCC(NCCc4ccccc4)CC3)cc2o1 | 7.7 | 4.33 | 2.69 | 3.35 | 3.3 | 1.66 |  |  |  |  |  |  |  |  |  | < 10

The remaining compounds from weak to strong by IC50 (SK-OV-3), led by results:

IC50 (SK-OV-3) [µM] | IC50 (BXPC-3) [µM] | IC50 (HCT-116) [µM] | IC50 (A549) [µM] | IC50 (K562) [µM] | IC50 (AGS) [µM] | inhibition [4] | inhibition [5] | inhibition [6] | inhibition [7] | inhibition [8] | inhibition [9] | SMILES | CC50 at 48 h [1] [µM] | CC50 at 48 h [2] [µM] | CC50 at 48 h [3] [µM] | hemolysis at 1 h, 100 µM [10] [%]
7.5 | 1.33 | 4.27 | 3.1 | 1.32 | 1.42 |  |  |  |  |  |  | O=c1cc(C#Cc2cccc(Cl)c2)c2ccc(N3CCC(NCCc4ccccc4)CC3)cc2o1 |  |  |  | < 10
6.42 | 8.44 | 5.82 | 3.77 | 3.26 | 1.89 |  |  |  |  |  |  | Cc1ccc(-c2cc(=O)oc3cc(N4CCC(NCCc5ccccc5)CC4)ccc23)cc1C |  |  |  | 
5.94 | 7.67 | 6 | 3.09 | 3.29 | 1.39 |  |  |  |  |  |  | Cc1cc(-c2cc(=O)oc3cc(N4CCC(NCCc5ccccc5)CC4)ccc23)ccc1C(F)(F)F |  |  |  | 
4.35 | 2.01 | 2.79 | 2.48 | 2.63 | 1.71 |  |  |  |  |  |  | O=c1cc(C#CC2(O)CCCCC2)c2ccc(N3CCC(NCCc4ccccc4)CC3)cc2o1 |  |  |  | 
4.17 | 4.08 | 2.81 | 2.99 | 1.17 | 1.13 |  |  |  |  |  |  | O=c1cc(C#CC2CCCCC2)c2ccc(N3CCC(NCCc4ccccc4)CC3)cc2o1 |  |  |  | 
3.22 | 2.82 | 6.11 | 3.83 | 1.53 | 1.26 |  |  |  |  |  |  | O=c1cc(-c2ccc(Oc3ccccc3)cc2)c2ccc(N3CCC(NCCc4ccccc4)CC3)cc2o1 |  |  |  | 
